From ChEMBL document CHEMBL1782042, “Efficient microwave-assisted synthesis and antitumor activity of novel 4,4'-methylenebis[2-(3-aryl-4,5-dihydro-1H-pyrazol-5-yl)phenols]” (Eur J Med Chem, 2011)

Assays:
[1] = system: 786-0; test: Anticancer activity against human 786-0 cells after 48 hrs by sulforhodamine B assay; assay type: functional; settings: 786-0, 48 h
How it was run: (§1)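 NCI 60-cell-line in vitro screen, second stage: five concentration levels (100, 10, 1.0, 0.1 and 0.01 μM) with 48 h continuous drug exposure. Cell growth was estimated by sulforhodamine B protein staining. GI50 is the drug concentration that gives a 50% reduction in net protein increase relative to control cells over the incubation.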

[2] = system: HCT-15; test: Cytotoxicity against human HCT15 cells; assay type: cell-based
How it was run: (§2)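 NCI 60 human tumour cell line screen, second stage at five concentrations (100, 10, 1.0, 0.1 and 0.01 μM). Continuous drug exposure for 48 h, with cell growth estimated by sulforhodamine B protein staining. GI50 is the drug concentration giving a 50% reduction in net protein increase relative to control cells over the incubation.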

[3] = system: CAKI-1; test: Cytotoxicity against human Caki1 cells; assay type: cell-based; how it was run: as §2
[4] = system: HCC 2998; test: Anticancer activity against human HCC2998 cells after 48 hrs by sulforhodamine B assay; assay type: functional; settings: HCC 2998, 48 h; how it was run: as §1
[5] = system: DU-145; test: Anticancer activity against human DU145 cells after 48 hrs by sulforhodamine B assay; assay type: functional; settings: DU-145, 48 h; how it was run: as §1
[6] = system: OVCAR-8; test: Anticancer activity against human OVCAR8 cells after 48 hrs by sulforhodamine B assay; assay type: functional; settings: OVCAR-8, 48 h; how it was run: as §1
[7] = system: MDA-MB-231; test: Cytotoxicity against human MDA-MB-231 cells; assay type: cell-based; how it was run: as §2
[8] = system: SW-620; test: Anticancer activity against human SW620 cells after 48 hrs by sulforhodamine B assay; assay type: functional; settings: SW-620, 48 h
How it was run: (§3)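 NCI 60-cell-line screen, second stage. Five concentration levels (100, 10, 1.0, 0.1 and 0.01 μM), 48 h continuous drug exposure. Cell growth was estimated by sulforhodamine B protein staining. GI50 is the concentration giving a 50% reduction in net protein increase relative to control cells over the drug incubation. Compounds entered this stage after an earlier single-dose screen.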

[9] = system: ACHN; test: Anticancer activity against human ACHN cells after 48 hrs by sulforhodamine B assay; assay type: functional; how it was run: as §1
[10] = system: 786-0; test: Cytotoxicity against human 786-0 cells; assay type: cell-based; how it was run: as §2
[11] = system: RXF 393; test: Cytotoxicity against human RXF393 cells; assay type: cell-based; how it was run: as §2
[12] = system: SF-539; test: Cytotoxicity against human SF539 cells; assay type: cell-based; how it was run: as §2
[13] = system: UACC-257; test: Anticancer activity against human UACC257 cells after 48 hrs by sulforhodamine B assay; assay type: functional; settings: UACC-257, 48 h; how it was run: as §3
[14] = system: M14; test: Anticancer activity against human M14 cells after 48 hrs by sulforhodamine B assay; assay type: functional; settings: M14, 48 h; how it was run: as §1
[15] = system: A549; test: Cytotoxicity against human A549 cells; assay type: cell-based; how it was run: as §2
[16] = system: ACHN; test: Cytotoxicity against human ACHN cells; assay type: cell-based; how it was run: as §2
[17] = system: TK-10; test: Anticancer activity against human TK10 cells after 48 hrs by sulforhodamine B assay; assay type: functional; settings: TK-10, 48 h; how it was run: as §3
[18] = system: SNB-19; test: Anticancer activity against human SNB19 cells after 48 hrs by sulforhodamine B assay; assay type: functional; settings: SNB-19, 48 h; how it was run: as §1
[19] = system: HCT-116; test: Anticancer activity against human HCT116 cells after 48 hrs by sulforhodamine B assay; assay type: functional; settings: HCT-116, 48 h; how it was run: as §1
[20] = system: K562; test: Cytotoxicity against human K562 cells; assay type: cell-based; how it was run: as §2
[21] = system: HT-29; test: Cytotoxicity against human HT-29 cells; assay type: cell-based; how it was run: as §2
[22] = system: BT-549; test: Cytotoxicity against human BT549 cells; assay type: cell-based; how it was run: as §2
[23] = system: NCI-H522; test: Anticancer activity against human NCI-H522 cells after 48 hrs by sulforhodamine B assay; assay type: functional; settings: NCI-H522, 48 h; how it was run: as §1
[24] = system: SF-268; test: Cytotoxicity against human SF268 cells; assay type: cell-based; how it was run: as §2
[25] = system: CAKI-1; test: Anticancer activity against human Caki1 cells after 48 hrs by sulforhodamine B assay; assay type: functional; settings: CAKI-1, 48 h; how it was run: as §1
[26] = system: MOLT-4; test: Anticancer activity against human MOLT4 cells after 48 hrs by sulforhodamine B assay; assay type: functional; settings: MOLT-4, 48 h; how it was run: as §1
[27] = system: OVCAR-5; test: Anticancer activity against human OVCAR5 cells after 48 hrs by sulforhodamine B assay; assay type: functional; settings: OVCAR-5, 48 h; how it was run: as §1
[28] = system: HCT-15; test: Anticancer activity against human HCT15 cells after 48 hrs by sulforhodamine B assay; assay type: functional; settings: HCT-15, 48 h; how it was run: as §1
[29] = system: OVCAR-4; test: Anticancer activity against human OVCAR4 cells after 48 hrs by sulforhodamine B assay; assay type: functional; settings: OVCAR-4, 48 h; how it was run: as §1
[30] = system: DU-145; test: Cytotoxicity against human DU145 cells; assay type: cell-based; how it was run: as §2
[31] = system: NCI/ADR-RES; test: Cytotoxicity against human NCI/ADR-RES cells; assay type: cell-based; how it was run: as §2
[32] = system: Malme-3M; test: Cytotoxicity against human MALME-3M cells; assay type: cell-based; how it was run: as §2
[33] = system: M14; test: Cytotoxicity against human M14 cells; assay type: cell-based; how it was run: as §2
[34] = system: CCRF-CEM; test: Anticancer activity against human CCRF-CEM cells after 48 hrs by sulforhodamine B assay; assay type: functional; how it was run: as §1
[35] = system: MCF7; test: Cytotoxicity against human MCF7 cells; assay type: cell-based; how it was run: as §2
[36] = system: SF-539; test: Anticancer activity against human SF539 cells after 48 hrs by sulforhodamine B assay; assay type: functional; settings: SF-539, 48 h; how it was run: as §1
[37] = system: UACC-257; test: Cytotoxicity against human UACC257 cells; assay type: cell-based
How it was run: (§4)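 NCI 60 human tumour cell line screen; five concentration levels (100, 10, 1.0, 0.1 and 0.01 μM), 48 h continuous drug exposure. Cell growth estimated by sulforhodamine B (SRB) protein staining. GI50 taken as the drug concentration giving a 50% reduction in net protein increase relative to control cells over the incubation.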

[38] = system: T47D; test: Cytotoxicity against human T47D cells; assay type: cell-based; how it was run: as §4
[39] = system: NCI-H522; test: Cytotoxicity against human NCI-H522 cells; assay type: cell-based; how it was run: as §2
[40] = system: SF-295; test: Anticancer activity against human SF295 cells after 48 hrs by sulforhodamine B assay; assay type: functional; settings: SF-295, 48 h; how it was run: as §1
[41] = system: UO-31; test: Anticancer activity against human UO31 cells after 48 hrs by sulforhodamine B assay; assay type: functional; settings: UO-31, 48 h; how it was run: as §3
[42] = system: Hs-578T; test: Anticancer activity against human Hs578T cells after 48 hrs by sulforhodamine B assay; assay type: functional; how it was run: as §1
[43] = system: PC-3; test: Cytotoxicity against human PC3 cells; assay type: cell-based; how it was run: as §2
[44] = system: A498; test: Cytotoxicity against human A498 cells; assay type: cell-based; how it was run: as §2
[45] = system: NCI-H322M; test: Cytotoxicity against human NCI-H322M cells; assay type: cell-based; how it was run: as §2
[46] = system: Malme-3M; test: Anticancer activity against human MALME-3M cells after 48 hrs by sulforhodamine B assay; assay type: functional; how it was run: as §1
[47] = system: RXF 393; test: Anticancer activity against human RXF393 cells after 48 hrs by sulforhodamine B assay; assay type: functional; settings: RXF 393, 48 h; how it was run: as §1
[48] = system: SR; test: Anticancer activity against human SR cells after 48 hrs by sulforhodamine B assay; assay type: functional; how it was run: as §3
[49] = system: SNB-75; test: Anticancer activity against human SNB75 cells after 48 hrs by sulforhodamine B assay; assay type: functional; settings: SNB-75, 48 h; how it was run: as §3
[50] = system: PC-3; test: Anticancer activity against human PC3 cells after 48 hrs by sulforhodamine B assay; assay type: functional; settings: PC-3, 48 h; how it was run: as §1
[51] = system: OVCAR-5; test: Cytotoxicity against human OVCAR5 cells; assay type: cell-based; how it was run: as §2
[52] = system: SK-MEL-2; test: Cytotoxicity against human SK-MEL-2 cells; assay type: cell-based; how it was run: as §2
[53] = system: NCI-H226; test: Anticancer activity against human NCI-H226 cells after 48 hrs by sulforhodamine B assay; assay type: functional; settings: NCI-H226, 48 h; how it was run: as §1
[54] = system: A549; test: Anticancer activity against human A549 cells after 48 hrs by sulforhodamine B assay; assay type: functional; settings: A549, 48 h; how it was run: as §1

`Oc1ccc(Cc2ccc(O)c(C3CC(c4ccc(Cl)cc4)=NN3)c2)cc1C1CC(c2ccc(Cl)cc2)=NN1` (centres undefined) was tested, and the GI50 [1] was 3.81 µM, the LC50 [2] was > 100 µM and the LC50 [3] was > 100 µM. The GI50 [4] was 4.88 µM, the GI50 [5] was 3.46 µM and the GI50 [6] was 2.46 µM. The LC50 [7] was > 100 µM, the GI50 [8] was 3.29 µM and the GI50 [9] was 3.63 µM. For the same molecule, the LC50 [10] was > 100 µM, the LC50 [11] was > 100 µM and the LC50 [12] was > 100 µM. For the same molecule, the GI50 [13] was 2.56 µM, the GI50 [14] was 4.45 µM and the LC50 [15] was > 100 µM. The LC50 [16] was > 100 µM, the GI50 [17] was 5.34 µM and the GI50 [18] was 3.64 µM. The GI50 [19] was 1.85 µM, the LC50 [20] was > 100 µM and the LC50 [21] was > 100 µM. The LC50 [22] was > 100 µM, the GI50 [23] was 2.95 µM and the LC50 [24] was > 100 µM. For the same molecule, the GI50 [25] was 2.67 µM, the GI50 [26] was 2.7 µM and the GI50 [27] was 6.1 µM. For the same molecule, the GI50 [28] was 2.51 µM, the GI50 [29] was 3.54 µM and the LC50 [30] was > 100 µM. The LC50 [31] was > 100 µM, the LC50 [32] was > 100 µM and the LC50 [33] was > 100 µM. For the same molecule, the GI50 [34] was 1.94 µM, the LC50 [35] was > 100 µM and the GI50 [36] was 5.82 µM. For the same molecule, the LC50 [37] was > 100 µM, the LC50 [38] was > 100 µM and the LC50 [39] was 46.2 µM. It also gave a GI50 [40] of 1.47 µM, a GI50 [41] of 3.04 µM and a GI50 [42] of 2.76 µM. For the same molecule, the LC50 [43] was > 100 µM, the LC50 [44] was > 100 µM and the LC50 [45] was > 100 µM. For the same molecule, the GI50 [46] was 5.08 µM, the GI50 [47] was 3.99 µM and the GI50 [48] was 1.83 µM. For the same molecule, the GI50 [49] was 4.26 µM, the GI50 [50] was 3.32 µM and the LC50 [51] was > 100 µM. It also gave an LC50 [52] of 85.5 µM, a GI50 [53] of 4.74 µM and a GI50 [54] of 2.45 µM.
